Compound activity: PubChem, several laboratories
Dynein cargo inh: blocks dynein driven cargo transport along microtubules | 3617.4 mouse cells, GR-EGFP nuclear translocation imaging; test concentration mostly 20 µM; stimulated with dexamethasone, 1 µM; stronger effect = lower value | z-score, hits read low | actives 0.47% (n = 220,000) | AID 1381;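 active = plate z-score of nuclear minus cytoplasmic receptor signal below a set negative limit, without overly bright fluorescence or cell loss, cut at about -3.5 in these data, passing the limit was not always enough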;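 note: z-score of nuclear minus cytoplasmic ring GR-EGFP intensity difference per well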
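Also added: dexamethasone, 1.0 µM final. Medium: tet-free, stripped-serum medium. Detection: fixed, Hoechst-stained cells imaged at 10x for EGFP. Read-out: nuclear-to-cytoplasmic GR-EGFP distribution per well. Times: induction 48 h, compound 1 h, agonist 30 min.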
PTEN del growth: growth suppressors of cells with PTEN tumor suppressor deletion. HCT116 PTEN-null viability, CellTiter-Glo, 60 h; stronger effect = lower value. viability, % at 10 µM. actives 1.2% (n = 140,000);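 active = viability at or below a set limit, 4 SD under the median of all tested compounds, cut at about 3.7% in these data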;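 note: PTEN knockout HCT116 line with beta catenin targeted HCT116 as companion control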
bCat KO growth: beta-catenin-lacking colon tumor cell growth suppression. actives 1.5% (n = 140,000). viability, % at 10 µM. HCT116 beta-catenin knockout viability, CellTiter-Glo, 60 h; stronger effect = lower value;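 active = viability at or under a set limit, the compound median less 4 SD, cut at about 6% in these data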
sdo1 growth: restores growth of sdo1-depleted yeast; z-score at 10 µM; S. cerevisiae sdo1-depleted JHY4D growth rescue, OD600 30 h; stronger effect = higher value; pdr5 snq2 efflux-pump mutant strain; actives 0.21% (n = 140,000);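 active = z-score above 3 at both the 24 hr and the 30 hr optical density reads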
Autophagy mod: alters autophagy in cells | AID 463193 | MEF GFP-LC3 puncta imaging; test concentration mostly 10 µM | actives 0.98% (n = 190,000) | calls only at 10 µM (by protocol);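 active = percentage of spot-positive cells more than 3 SD above its plate mean, without a fluorescence outlier flag or 80% toxicity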
A number is an active result; – = inactive; · = no result shown; + = active, no number. In the library only some 2.2% were active in any assay of this set; here they are far more common.

SMILES	Dynein cargo inh	PTEN del growth	bCat KO growth	sdo1 growth	Autophagy mod
O=C(CSc1nnc(-c2ccncc2)n1Cc1ccco1)Nc1nc(-c2ccccc2)cs1	–	–	–	–	+
Cc1[nH]nc(SCC(=O)NC2CCCC2)c1[N+](=O)[O-]	–	·	·	·	–
Cc1ccc2c(c1)c1c3n2CCCNC3CCC1 (centres undefined)	–	–	–	–	–
Oc1ccccc1CNc1ccc2c(c1)OCCO2	–	·	·	·	–
Clc1ccc2c(N/N=C/c3ccccc3Br)ccnc2c1	–	–	–	–	–
Cc1cc(C)c[n+](-c2nc3ccccc3nc2[N-]S(=O)(=O)c2ccc(Br)s2)c1	–	–	–	–	+
Cc1cc[n+](C(C)C(=O)c2ccc(-c3ccccc3)cc2)cc1 (centres undefined)	–	·	·	·	–
Cc1ccc(CNc2ccc3c(c2)OCO3)c(C)c1	–	–	–	–	+
COc1ccc(/C=C2\CC/C(=C\c3ccc(OC)cc3OC)C2=O)c(OC)c1	–	·	·	·	–
Cc1ccc2[nH]c3c(N4CCN(Cc5ccccc5)CC4)ncnc3c2c1	–	–	–	–	–
CSc1nc2ccccc2cc1/C=C(\C#N)c1ccc(Cl)c(Cl)c1	–	2.4	1.9	–	+
O=C1CC(C(=O)O)C2(CCCC2)O1 (centres undefined)	–	·	·	·	–
COCCNC(=O)c1c(NC(=O)c2nc(SC)ncc2Cl)sc2c1CCCC2	–	–	–	–	+
c1ccc(CN2CCN(c3ncnc4c3[nH]c3ccccc34)CC2)cc1	–	–	3.9	–	–
CCCOc1ccc(C(=O)C(CN2CCOCC2)c2ccccc2)cc1 (centres undefined)	–	2.1	2.6	–	–
Cc1ccc(NC(=S)NCC(C)C)cc1	–	–	–	–	–
COc1ccccc1-c1cc(C(F)(F)F)nc(S(=O)(=O)CCCC(=O)Nc2cccnc2Cl)n1	-4.4	·	·	·	–
COc1ccc(Nc2nc(N)nc(CCl)n2)cc1	–	·	·	·	·
CCn1c(Cc2ccc(OC)cc2)nnc1SCc1nc2ccccc2c(=O)[nH]1	–	·	·	·	–
COc1ccc(C2CC(c3c(-c4ccccc4)c4cc(Cl)ccc4[nH]c3=O)=NN2S(C)(=O)=O)cc1 (centres undefined)	–	–	–	–	–
COc1ccc(C(C(=O)NC(C)(C)C)N(C(=O)CNC(=O)c2cccs2)c2ccc(NC(C)=O)cc2)cc1OC (centres undefined)	–	·	·	·	–
Cc1ccnc(NC(=O)c2ccc([N+](=O)[O-])o2)c1	–	–	3.5	–	–
CCOc1ccccc1NC1=NC2CS(=O)(=O)CC2S1 (centres undefined)	–	·	·	·	·
CN(C)C1(CNC(=S)Nc2ccccc2C(F)(F)F)CCCCC1	–	·	·	·	–
CN1CCCN(C(=O)CC(c2ccccc2)c2ccccc2)CC1	–	·	·	·	–
SMILES	Dynein cargo inh	PTEN del growth	bCat KO growth	sdo1 growth	Autophagy mod
Cc1cccc2cc(C#N)c(SCc3nnc(-c4ccccc4[N+](=O)[O-])o3)nc12	–	–	–	–	+
COCCNC(=O)CSc1nnc(-c2ccccc2F)n1Cc1ccccc1	–	·	·	·	–
Cc1cc(C)n(-c2nc3ccccc3nc2Nc2ccc3c(c2)OCO3)n1	–	–	–	–	–
COc1ccc(Cn2cc3c(-c4ccc(F)cc4)nnc-3c3cc(OC)c(OC)cc32)cc1	–	2.1	1.8	–	–
Clc1ccc(CNc2ccc(CNc3ncn[nH]3)cc2)c(Cl)c1	–	·	·	·	·
Cc1ccc(NC(=O)CS(=O)CC(=O)N(C(C)C(=O)NC2CCCCC2)C(C)(C)C)cc1 (centres undefined)	–	·	·	·	–
CCC(C)(C)NC(=O)C(c1ccc(C)o1)N(Cc1cccs1)C(=O)Cn1nnc2ccccc21 (centres undefined)	–	2.4	2.8	–	–
Cc1cc(NC(=O)c2ccccc2)n(-c2nc3ccccc3[nH]2)n1	–	·	·	·	+
COc1cc(CNCCc2c[nH]c3ccccc23)cc(Cl)c1OCC(N)=O	–	·	·	·	–
C=CCN1C(=O)S/C(=C\c2ccc(N3CCOCC3)cc2C)C1=O	–	–	–	–	+
COc1ccc(CNc2nc(-c3cccnc3)nn2C(=O)C(C)C)cc1	–	·	·	·	–
O=[N+]([O-])c1ccc(N/N=C/c2sc(N3CCOCC3)nc2-c2ccccc2)c(S(=O)(=O)Nc2ccc(Cl)cc2)c1	–	·	·	·	+
